{
  "source": "ChEMBL document CHEMBL1687827",
  "about": "“Profiling the Aspergillus fumigatus proteome in response to caspofungin” (2011)",
  "key": {"[1]": {"system": "Aspergillus fumigatus", "experiment": "Induction of change in cytochrome c protein level in iTRAQ114 labelled secreted fraction of drug-susceptible Aspergillus fumigatus KU80 delta-akuB at 0.12 ug/ml after 24 hrs in YPD medium by MS (MS/MS) analysis relative to control", "format": "functional", "summary_of_the_method": "(§1)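 Conidia at 1 × 10⁵/ml grown shaking at 37°C in YPD with or without 0.12 μg/ml caspofungin; mycelia filtered at 24 or 48 h. Secreted fraction taken from the filtrate; cell wall/plasma membrane pellet recovered after French-press lysis and a 5,000 × g spin. Proteins trypsin-digested and iTRAQ-labelled, drug vs no-drug channels at each time, then 2D LC-MS/MS. Protein ratio is the median of ratios from uniquely assigned peptides after median normalization.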"}, "[2]": {"system": "Aspergillus fumigatus", "experiment": "Induction of change in aconitate hydratase, mitochondrial protein level in iTRAQ-116 labelled secreted fraction of drug-susceptible Aspergillus fumigatus KU80 delta-akuB at 0.12 ug/ml after 48 hrs in YPD medium by MS (MS/MS) analysis relative to control", "format": "functional", "summary_of_the_method": "as §1"}, "[3]": {"system": "Aspergillus fumigatus", "experiment": "Induction of change in 60S ribosomal protein L27e protein level in iTRAQ-118 labelled cell wall fraction of drug-resistant Aspergillus fumigatus EMFR-S678P at 0.12 ug/ml after 24 hrs in YPD medium by MS (MS/MS) analysis relative to control", "format": "functional", "summary_of_the_method": "(§2)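 Conidia at 1 × 10⁵/ml were grown at 37°C, shaking at 225 rpm, in YPD with or without 0.12 μg/ml caspofungin for 24 or 48 h. The culture filtrate was kept as the secreted fraction. Mycelia were lysed by French press in HEPES/glycerol/EDTA/PMSF/DTT buffer, and the 5,000 × g pellet was washed to give CW/PM. Proteins were reduced, alkylated and trypsin-digested at 37°C overnight, then iTRAQ-labelled and run by 2D LC-MS/MS. Ratios are the median of unique-peptide ratios, median-normalized, versus the no-drug control.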"}, "[4]": {"system": "Aspergillus fumigatus", "experiment": "Induction of change in 60S ribosomal protein L7 protein level in iTRAQ114 labelled cell wall fraction of drug-susceptible Aspergillus fumigatus KU80 delta-akuB at 0.12 ug/ml after 24 hrs in YPD medium by MS (MS/MS) analysis relative to control", "format": "functional", "summary_of_the_method": "as §1"}, "[5]": {"system": "Aspergillus fumigatus", "experiment": "Induction of change in cytochrome c protein level in iTRAQ114 labelled secreted fraction of drug-resistant Aspergillus fumigatus EMFR-S678P at 0.12 ug/ml after 24 hrs in YPD medium by MS (MS/MS) analysis relative to control", "format": "functional", "summary_of_the_method": "as §2"}, "[6]": {"system": "Aspergillus fumigatus", "experiment": "Induction of change in hypothetical protein locus AFUA_8G07100 level in iTRAQ-116 labelled secreted fraction of drug-susceptible Aspergillus fumigatus KU80 delta-akuB at 0.12 ug/ml after 48 hrs in YPD medium by MS (MS/MS) analysis relative to control", "format": "functional", "summary_of_the_method": "(§3)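 Conidia (1 × 10⁵/ml) grown in YPD, 37°C, 225 rpm, ± 0.12 μg/ml caspofungin; filtrate taken as secreted fraction, French-press lysate 5,000 × g pellet as cell wall/plasma membrane. Trypsin digests 8-plex iTRAQ-labelled (drug-free channels as references), pooled, 2D-chromatography, MS/MS. Median-normalized; protein ratio = median of unique-peptide ratios, log2 normalized.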"}, "[7]": {"system": "Aspergillus fumigatus", "experiment": "Induction of change in extracellular thaumatin domain protein, putative gene expression in drug-susceptible Aspergillus fumigatus KU80 delta-akuB at 0.12 ug/ml after 48 hrs in YPD medium by microarray analysis relative to control", "format": "functional", "summary_of_the_method": "(§4)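 Mycelia grown in YPD ± 0.12 μg/ml caspofungin (1 × 10⁵ conidia/ml, 37°C, shaking) and harvested at 24 or 48 h. Total RNA extracted, DNase-treated and quality-checked; 2 μg labelled per TIGR SOP M007 and hybridized to whole-genome arrays. Three independent experiments with dye flip (6 replicates); drug vs untreated fold change.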"}, "[8]": {"system": "Aspergillus fumigatus", "experiment": "Induction of change in IgE-binding gene expression in drug-susceptible Aspergillus fumigatus KU80 delta-akuB at 0.12 ug/ml after 48 hrs in YPD medium by microarray analysis relative to control", "format": "functional", "summary_of_the_method": "as §4"}, "[9]": {"system": "Aspergillus fumigatus", "experiment": "Induction of change in 60s ribosomal protein l21 protein level in iTRAQ114 labelled secreted fraction of drug-susceptible Aspergillus fumigatus KU80 delta-akuB at 0.12 ug/ml after 24 hrs in YPD medium by MS (MS/MS) analysis relative to control", "format": "functional", "summary_of_the_method": "as §1"}, "[10]": {"system": "Aspergillus fumigatus", "experiment": "Induction of change in 60S ribosomal protein L10 protein level in iTRAQ-118 labelled cell wall fraction of drug-resistant Aspergillus fumigatus EMFR-S678P at 0.12 ug/ml after 24 hrs in YPD medium by MS (MS/MS) analysis relative to control", "format": "functional, organism-based", "summary_of_the_method": "as §2"}, "[11]": {"system": "Aspergillus fumigatus", "experiment": "Induction of change in BYS1 domain protein, putative protein level in iTRAQ-118 labelled cell wall fraction of drug-resistant Aspergillus fumigatus EMFR-S678P at 0.12 ug/ml after 24 hrs in YPD medium by MS (MS/MS) analysis relative to control", "format": "functional, organism-based", "summary_of_the_method": "as §2"}, "[12]": {"system": "Aspergillus fumigatus", "experiment": "Induction of change in citrate synthase, eukaryotic protein level in iTRAQ-116 labelled cell wall fraction of drug-susceptible Aspergillus fumigatus KU80 delta-akuB at 0.12 ug/ml after 48 hrs in YPD medium by MS (MS/MS) analysis relative to control", "format": "functional", "summary_of_the_method": "as §1"}, "[13]": {"system": "Aspergillus fumigatus", "experiment": "Induction of change in translation elongation factor eEF-3, putative protein level in iTRAQ-118 labelled cell wall fraction of drug-susceptible Aspergillus fumigatus KU80 delta-akuB at 0.12 ug/ml after 24 hrs in YPD medium by MS (MS/MS) analysis relative to control", "format": "functional", "summary_of_the_method": "as §3"}, "[14]": {"system": "Aspergillus fumigatus", "experiment": "Antifungal activity against drug-susceptible Aspergillus fumigatus KU80 delta-akuB assessed as change in hyphal morphology by YPD medium", "format": "functional", "details": "read-out: MEC", "summary_of_the_method": "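Broth microdilution per CLSI M38-A2, in triplicate, in YPD broth (2% yeast extract, 4% peptone, 4% dextrose); minimum effective concentration read as the lowest drug concentration giving a significant change in hyphal morphology visible by eye. Caspofungin dissolved in sterile water.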"}, "[15]": {"system": "Aspergillus fumigatus", "experiment": "Induction of change in 14-3-3 family protein ArtA, putative protein level in iTRAQ-116 labelled secreted fraction of drug-susceptible Aspergillus fumigatus KU80 delta-akuB at 0.12 ug/ml after 48 hrs in YPD medium by MS (MS/MS) analysis relative to control", "format": "functional", "summary_of_the_method": "as §1"}, "[16]": {"system": "Aspergillus fumigatus", "experiment": "Induction of change in allergen Asp F4 protein level in iTRAQ-116 labelled secreted fraction of drug-susceptible Aspergillus fumigatus KU80 delta-akuB at 0.12 ug/ml after 48 hrs in YPD medium by MS (MS/MS) analysis relative to control", "format": "functional", "summary_of_the_method": "as §1"}, "[17]": {"system": "Aspergillus fumigatus", "experiment": "Induction of change in Plasma membrane H-ATPase Pma1 protein level in iTRAQ114 labelled cell wall fraction of drug-resistant Aspergillus fumigatus EMFR-S678P at 0.12 ug/ml after 24 hrs in YPD medium by MS (MS/MS) analysis relative to control", "format": "functional", "summary_of_the_method": "as §2"}, "[18]": {"system": "Aspergillus fumigatus", "experiment": "Induction of change in allergen Asp F3 protein level in iTRAQ-116 labelled secreted fraction of drug-resistant Aspergillus fumigatus EMFR-S678P at 0.12 ug/ml after 48 hrs in YPD medium by MS (MS/MS) analysis relative to control", "format": "functional", "summary_of_the_method": "as §2"}},
  "note": "The source made the active and inactive calls. No cut-off for these calls is given here.",
  "data": [
    {"smiles": "CC[C@H](C)C[C@H](C)CCCCCCCCC(=O)N[C@H]1C[C@@H](O)[C@@H](NCCN)NC(=O)[C@@H]2[C@@H](O)CCN2C(=O)[C@H]([C@H](O)CCN)NC(=O)[C@H]([C@H](O)[C@@H](O)c2ccc(O)cc2)NC(=O)[C@@H]2C[C@@H](O)CN2C(=O)[C@H]([C@@H](C)O)NC1=O", "note": "[CASPOFUNGIN]", "values": [
      {"measurement": "fold change (FC)", "setting": "[1]", "result": -2.6},
      {"measurement": "fold change (FC)", "setting": "[2]", "result": 1.2},
      {"measurement": "fold change (FC)", "setting": "[3]", "result": -1.15},
      {"measurement": "fold change (FC)", "setting": "[4]", "result": 2},
      {"measurement": "fold change (FC)", "setting": "[5]", "result": -1.07},
      {"measurement": "fold change (FC)", "setting": "[6]", "result": 2.1},
      {"measurement": "fold change (FC)", "setting": "[7]", "result": -11.2},
      {"measurement": "fold change (FC)", "setting": "[8]", "result": 7.6},
      {"measurement": "fold change (FC)", "setting": "[9]", "result": -1},
      {"measurement": "Activity", "setting": "[10]", "result": "inactive"},
      {"measurement": "Activity", "setting": "[11]", "result": "inactive"},
      {"measurement": "fold change (FC)", "setting": "[12]", "result": -1.2},
      {"measurement": "fold change (FC)", "setting": "[13]", "result": 2.1},
      {"measurement": "minimal effective concentration", "setting": "[14]", "result": 0.19, "unit": "µg/mL"},
      {"measurement": "fold change (FC)", "setting": "[15]", "result": -2},
      {"measurement": "fold change (FC)", "setting": "[16]", "result": -7},
      {"measurement": "fold change (FC)", "setting": "[17]", "result": -1.15},
      {"measurement": "fold change (FC)", "setting": "[18]", "result": -1.52}
    ]}
  ]
}
